From PubChem BioAssay
TbMetRS inhib = Trypanosoma brucei MetRS inhibition | actives 0.4% (n = 360,000) | purified T. brucei MetRS, ATP depletion, Kinase-Glo luminescence | inhibition, % at 11.9 µM;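 active = inhibition above a per-plate cutoff of the control wells' mean inhibition plus 3 SD, cut at about 5.5% in these data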;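 also: 0% = DMSO wells median and 100% = median of wells with control inhibitor compound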
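System: purified T. brucei MetRS enzyme / Detection: Kinase-Glo luciferase luminescence reporting remaining unconsumed ATP / Medium: HEPES buffer with MgCl2, KCl, DTT, spermine, BSA, pyrophosphatase / Replication: singlicate, one well per compound / Evaluation: percent inhibition relative to median high and low control wells / Schedule: 2 h aminoacylation at 25 °C after 15 min preincubation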
MC4R antag cAMP = blocks human MC4R cAMP signaling | P32245 | inhibition, % at 6.5 µM | MC4R-expressing cells, MTII-stimulated cAMP, LANCE TR-FRET | actives 0.48% (n = 360,000);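 active = inhibition above its plate's cutoff, the mean of tested wells on that plate plus 3 SD, cut at about 29% in these data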;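 also: 0% = Melanotan II alone and 100% = Melanotan II plus saturating MCL0020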
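System: U2OS cells stably expressing human melanocortin 4 receptor (MC4R). Reagent: Melanotan II challenge after compound preincubation. Doses: 6.5 µM. Times: 30-min compound, 1-h challenge, 1-h detection, room temperature. Measured by: TR-FRET with Eu-cAMP and labeled anti-cAMP, 671 nm. Replicates: singlicate.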
Exocytosis inh = lytic granule exocytosis inhibition. TALL-104 LAMP-1 surface exposure, flow cytometry; cells stimulated with thapsigargin and PMA. inhibition, % at 10 µM. actives 0.66% (n = 360,000);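 active = inhibition above about 55%, limit read from the data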
ABCB6 inh MLPCN = blocks the human ABCB6 transporter; Q9NP58; K562-ABCB6 porphyrin accumulation, flow cytometry, 1 h; stronger effect = lower value; fluorescence ratio to DMSO, % at 10 µM; actives 0.19% (n = 360,000);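 active = fluorescence ratio to DMSO below 75%, the collection mean minus 3 SD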;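 also: signal is porphyrin accumulated inside mitochondria; 100% equals median channel fluorescence of DMSO control wells; lower ratio means ABCB6 inhibition with less porphyrin fluorescence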
hiPSC survival = increases survival of single human iPS cells. hiPSC single-cell survival, ATPlite luminescence; 100% = ROCK inhibitor wells, 0% = DMSO. actives 0.044% (n = 360,000). survival enhancement, % at 20 µM; in the data active = survival enhancement above about 18%;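 also: cells exposed to compounds for 16 hours before the ATP read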
MC4R barr agon = human MC4R agonism via beta-arrestin; actives 0.98% (n = 360,000); P32245; U2OS MC4R beta-arrestin complementation, luminescence; percent of melanotan II response, DMSO zero; activation, % at 8.9 µM;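 active = activation above a per-plate cutoff, the mean activation of sample wells on that plate plus 3 SD, cut at about 8% in these data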
MC4R barr conf = human MC4R beta-arrestin agonism confirmation; shares compounds with MC4R barr agon; U2OS MC4R beta-arrestin recruitment, luminescence; scaled DMSO 0%, Melanotan II 100%; activation, % at 8.9 µM; actives 31% (n = 2,400);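 active = mean activation across replicates above the hit cutoff set in the earlier primary screen, cut at about 8% in these data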
MOR-DOR barr ag = counter-screen for MC4R agonists: agonists of mu-delta opioid heterodimer; shares compounds with MC4R barr agon; actives 5.8% (n = 2,400); U2OS PathHunter beta-arrestin, beta-gal luminescence; percent of deltorphin B response, DMSO zero; AID 602194; activation, % at 9.2 µM;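 active = mean activation across replicates exceeds the hit threshold derived in the earlier primary screen, cut at about 18% in these data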;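 also: 100% = deltorphin B at 0.9 µM final and 0% = DMSO alone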
An asterisk follows results filed as active; . = not tested or not shown. An excerpt weighted towards active compounds, which were near 2.6% of everything screened.

SMILES	TbMetRS inhib	MC4R antag cAMP	Exocytosis inh	ABCB6 inh MLPCN	hiPSC survival	MC4R barr agon	MC4R barr conf	MOR-DOR barr ag
COc1cc(COc2ccc3c(C)c(CC(=O)O)c(=O)oc3c2C)cc(OC)c1OC	1.7	2.7	2.8	102.0	-0.3	-0.1	.	.
COc1ccccc1C(=O)Nc1cc(C)on1	-0.3	9.0	0.6	97.0	0.3	-2.5	.	.
COc1ccc(-c2cc(C(=O)Nc3cnn(Cc4ccccc4C)c3)no2)cc1OC	-0.2	-1.5	-7.0	96.0	2.9	11.9*	3.1	8.9
O=C(COc1cc(Cl)c(Cl)cc1Cl)Nc1ccncc1	0.3	15.7	-1.2	90.0	0.7	3.2	.	.
Cn1c(=O)c2c(nc(N3CCN(Cc4ccccc4)CC3)n2CCCc2ccccc2)n(C)c1=O	-0.2	12.6	0.1	98.0	3.6	2.6	.	.
CCCCN(C(=O)Nc1ccccc1)C1CCS(=O)(=O)C1 (stereo unspecified)	-0.3	-3.5	-5.7	94.0	-0.6	-1.0	.	.
O=C(Cc1cccc2ccccc12)N/N=C/c1ccncc1	-0.3	8.3	-0.3	96.0	-0.3	-1.8	.	.
COc1ccc(/C=C/C(=O)Nc2sc(Cc3ccccc3)c(C)c2C(N)=O)cc1	-1.0	-5.7	-0.1	101.0	-0.6	25.4*	16.2*	8.2
CCN(CCNCC(O)COc1ccccc1C(C)C)c1cccc(C)c1 (stereo unspecified)	-1.0	7.7	41.7	100.0	-1.0	16.3*	12.2*	11.9
COc1ccccc1CC(=O)Nc1ccc(-c2noc(COc3ccc(Br)cc3)n2)cc1	-0.6	9.1	1.5	95.0	2.7	25.7*	8.0	18.7*
CCOC(=O)c1cc(-c2ccccc2)sc1NC(=O)CSc1nnc(N)s1	-0.7	23.0	10.2	95.0	-0.5	10.5*	3.5	7.4
O=C(/C=C/Nc1ccccc1F)c1ccc(Br)cc1	-0.8	2.2	3.0	89.0	-2.4	-1.9	.	.
COc1ccc(-c2cc(C#N)nc(Oc3ccc(Cl)cc3)n2)cc1	-0.4	2.0	2.4	100.0	-1.1	10.8*	2.4	3.0
COc1ccc(C(=O)Nc2ccc(OCc3ccccc3)cc2)cc1[N+](=O)[O-]	0.4	-0.2	2.0	95.0	-2.2	29.7*	10.2*	7.4
C=CCn1c(=NC(=O)c2ccc(S(=O)(=O)N3CCc4ccccc4C3)cc2)sc2cc(S(N)(=O)=O)ccc21	-0.1	-2.5	-1.9	86.0	-0.5	-2.5	.	.
O=C(CC[C@H]1O[C@@H](n2ccc(=O)[nH]c2=O)[C@H](O)[C@@H]1O)NCc1cccc2ccccc12	-0.4	.	3.0	104.0	-4.0	.	.	.
O=C1NC[C@H](CCCCN2C[C@@H](Cc3ccccc3)N(CCC3CCCCC3)C(=O)C2=O)N(CCC2CCCCC2)C1=O	-0.2	.	16.3	103.0	-0.8	.	.	.
CCCNc1c(NS(=O)(=O)c2ccc3c(c2)CCCC3)c(=O)oc2ccccc12	-0.3	6.0	6.9	98.0	0.3	14.2*	2.8	3.0
Cc1ccsc1/C=N/NC(=O)c1nnn(-c2nonc2N)c1CSc1ccccc1	-0.4	0.9	-1.2	99.0	1.4	10.6*	5.9	9.6
O=C(NCc1csc(-c2cccs2)n1)Nc1cccc(Cl)c1	1.0	0.1	-0.5	102.0	0.3	9.8*	3.3	6.4
CCOC(=O)c1ccc(NC(=S)Nc2cccc(C)n2)cc1	-0.6	0.9	1.9	96.0	0.2	21.9*	6.9	7.1
O=C(NCCc1ccccc1)c1noc2c1CCc1ccccc1-2	-0.1	6.1	-2.0	102.0	-1.4	13.3*	0.7	4.2
COc1ccc(NC(=O)c2cc(-c3ccccc3Cl)on2)cc1	-0.7	-5.3	-3.1	98.0	0.4	-1.1	.	.
COC(=O)c1c(C)[nH]c(C(=O)CSc2ccc(Cl)cc2)c1C	-0.2	7.6	-2.1	107.0	0.4	28.6*	11.4*	6.5
